Screens deposited in PubChem BioAssay by Sanford-Burnham Center for Chemical Genomics.
SUMO1 PPI mod = modulators of human SUMO1-mediated protein-protein interactions; SUMO1 binding to a labelled peptide, TR-FRET, 1 h; inhibition, % at 20 µM; 0.33% of 360,000 active; AID 602429; in the data active = inhibition above about 37%
SKN-1 inh = inhibitors of C. elegans SKN-1; 0.49% of 360,000 active; C. elegans VP596 Pgst-4::GFP/RFP ratio, acrylamide-induced, 24 h; AID 624304; inhibition, % at 21.8 µM;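 active = interference check ratio from 0.5 to 1.5 plus GFP to RFP signal ratio inhibition reaching or exceeding a fixed threshold, cut at about 30% in these data, passing the limit was not always enough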
CSN deneddyl inh = inhibitors of human CSN-mediated cullin deneddylation. Purified CSN, SCF-Nedd8-OG deneddylation, fluorescence polarization. inhibition, % at 12.5 µM. 0.38% of 360,000 active. AID 651999;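 active = pattern-corrected inhibition above about 35%, with an unprinted fluorescence ratio check between 0.5 and 1.5, limit read from the data, passing the limit was not always enough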
Target sequence (Q92905 whole entry, looked up, one chain of several): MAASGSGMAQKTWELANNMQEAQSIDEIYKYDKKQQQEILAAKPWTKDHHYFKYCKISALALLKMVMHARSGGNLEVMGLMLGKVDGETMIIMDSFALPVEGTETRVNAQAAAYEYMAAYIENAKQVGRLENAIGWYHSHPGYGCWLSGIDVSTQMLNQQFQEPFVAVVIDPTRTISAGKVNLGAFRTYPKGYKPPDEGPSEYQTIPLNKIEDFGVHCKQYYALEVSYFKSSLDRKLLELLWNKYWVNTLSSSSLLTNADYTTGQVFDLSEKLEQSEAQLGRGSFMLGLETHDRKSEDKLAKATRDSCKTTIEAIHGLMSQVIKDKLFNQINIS
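Assay system: HEK293T-derived human Csn5 enzyme; quantity: 0.24 nM enzyme; medium: Tris/NaCl/DTT buffer, pH 7.5; also added: substrate SCFSkp2-Nedd8OG, 10 nM; doses: 12.5 µM compound; schedule: 90 min reaction at room temperature; signal: FP; read-out: % inhibition of substrate cleavage by Csn5; benchmarks: substrate-only high control, full reaction low control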
MT1-MMP act inh = inhibitors of human MT1-MMP activation. P50281. HT1080 RFP-PRO-GFP cells, GFP/RFP ratio fluorescence, overnight; percent of plate control window, DMSO zero. GFP/RFP ratio change, % at 20 µM. 0.061% of 360,000 active;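 active = GFP/RFP ratio change of at least 30% with cell ATP level not reduced by more than half and red fluorescence within 50% of control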
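Material: RFP-PRO-GFP reporter HT1080 cells. Dosing: single-point 20 µM compound, 1% DMSO. Controls: DMSO and RFP-L50D-GFP cell wells. Timing: cells overnight before dosing, compound overnight, 37 °C, 5% CO2. Measure: GFP/RFP fluorescence ratio.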
DNMT1 inh = blocks human DNA methyltransferase DNMT1. inhibition (reported as % activation of signal), % at 10 µM. P26358. 0.83% of 360,000 active. DNMT1 molecular beacon, Hinp1I cleavage, fluorescence; in the data active = inhibition above about 50%
Rpn11 inh = blocks the human proteasome subunit Rpn11; O00487; inhibition, % at 20 µM; 0.59% of 360,000 active; human 26S proteasome, Ub4-pepOG fluorescence polarization; 20S core pre-blocked with epoxomicin;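 active = inhibition at 20 µM, scaled to each plate's controls, above about 33%, limit read from the data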
Target sequence (O00487 whole entry, looked up): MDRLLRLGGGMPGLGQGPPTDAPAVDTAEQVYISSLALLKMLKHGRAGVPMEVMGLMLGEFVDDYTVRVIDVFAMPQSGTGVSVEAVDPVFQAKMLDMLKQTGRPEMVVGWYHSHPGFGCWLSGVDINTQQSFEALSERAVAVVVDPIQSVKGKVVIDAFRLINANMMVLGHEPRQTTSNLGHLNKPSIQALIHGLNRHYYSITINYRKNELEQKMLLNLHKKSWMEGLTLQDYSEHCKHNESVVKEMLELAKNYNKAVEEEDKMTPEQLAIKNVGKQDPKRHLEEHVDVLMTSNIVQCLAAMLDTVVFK
Rpn11 inh conf = confirmation of human proteasome Rpn11 inhibitors. shares compounds with Rpn11 inh. purified human 26S proteasome, Ub4-pepOG fluorescence polarization; proteasome pretreated with epoxomicin. inhibition, % at 20 µM. 29% of 1,900 active. AID 602318
MMP-2 inh = blocks human MMP-2, flagging nonselective RPN11 hits. shares compounds with Rpn11 inh. recombinant MMP-2, FRET peptide cleavage fluorescence. inhibition, % at 20 µM. 4% of 1,900 active;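 also: human MMP-2 activated beforehand with APMA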
Thrombin FP = blocks bovine thrombin, flagging nonselective RPN11 hits | bovine thrombin cleavage of Ub4-pepOG, fluorescence polarization | shares compounds with Rpn11 inh | inhibition, % at 20 µM | 13% of 1,900 active | AID 602333;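 active = mean inhibition at least 40% at 20 µM, or signal 3 deviations below plate average, so some actives read negative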
Numbers stand for hits; - = inactive; . = not tested or not shown. Only some compounds are listed: those with a hit (about 2.3% of all), similar ones and a draw of the others. Rule as the data show it, unless noted: active = inhibition above about 40%; inactive = the rest.

SMILES	SUMO1 PPI mod	SKN-1 inh	CSN deneddyl inh	MT1-MMP act inh	DNMT1 inh	Rpn11 inh	Rpn11 inh conf	MMP-2 inh	Thrombin FP
O=C(/C=C\Nc1ccc2c(c1)OCO2)c1ccc(Cl)s1	-	-	-	-	-	35.8	-	-	-
CC(C)C(C(=O)NCc1ccccc1)N1CCN(C(=O)C2CCCO2)CC1 (stereo not drawn)	-	-	-	-	.	.	.	.	.
Cn1c(C(=O)NCCCN2CCCCCC2)cc2c(=O)n(C)c3ccccc3c21	-	-	-	.	-	68	-	-	-
O=C(O)c1ccc(N2C(=O)/C(=C/C=C/c3ccccc3)SC2=S)cc1	-	-	-	-	-	-	.	.	.
Cc1cc(Br)ccc1OCC(=O)NNC(=O)c1ccc(NC(=O)C2CC2)cc1	-	-	-	-	-	55	-	-	-
CCCCc1cc(=O)oc2cc(C)cc(OCC(=O)Nc3cccnc3)c12	-	-	-	-	-	70	-	-	-
Nc1nnc(CCOc2ccccc2Cl)s1	-	-	-	-	-	-	.	.	.
COc1cc(/C=N/Nc2ccc([N+](=O)[O-])cc2S(=O)(=O)N2CCOCC2)cc(OC)c1OC	-	-	-	-	-	44	-	-	-
CCn1cnc2cc(NCc3ccc(OC)cc3)ccc21	-	-	-	-	-	-	.	.	.
CC(C)Cc1cc(-c2ccco2)c(C#N)c(N)n1	-	-	-	-	-	60	-	-	-
Cc1nc(C)c(C(=O)N/N=C/c2cc(Br)ccc2O)s1	-	-	-	-	-	47	-	-	-
Cc1ccc(NC(=O)C(C)SCc2nc3sc4c(c3c(=O)[nH]2)CCCC4)nc1 (stereo not drawn)	-	-	-	-	-	55	49	-	-
CCNC(=S)N/N=C1\C(=O)c2cccc3cccc1c23	-	-	-	-	-	-	.	.	.
COC(=O)C1=C(C)NC(=O)/C1=C\c1cc(C)n(-c2ccccc2C)c1C	-	-	-	-	-	-	.	.	.
COc1ccc(N2CCN(Cc3nc4scc(-c5ccccc5)c4c(=O)[nH]3)CC2)cc1	-	-	-	-	-	-	.	.	.
Cc1c2c(=O)n(-c3nc4ccccc4s3)nc-2cc(O)n1Cc1ccccc1	-	-	-	-	-	41	-	-	-
C#Cc1ccc(NC(=O)C2(C)CCN2C(=O)CC(c2ccccc2)c2ccccc2)cc1 (stereo not drawn)	-	-	-	-	-	-	.	.	.
Cc1c(N2C(=O)c3cccc4cccc(c34)C2=O)c(=O)n(-c2ccccc2)n1C	-	-	-	-	-	-	.	.	.
CCOc1cc(Br)cc(/C=C2\SC(=Nc3ccccc3)NC2=O)c1O	-	-	-	-	-	-	.	.	.
Cc1cc(C)cc(NC(=O)C(OC(=O)c2ccc(NC(=O)CC#N)cc2)c2ccccc2)c1 (stereo not drawn)	-	-	-	-	-	48.5	-	-	-
S=C(c1cn(CCOc2cccc3ccccc23)c2ccccc12)N1CCCC1	-	-	-	-	-	46	52	-	-
O=C(Nc1ccc(F)c(Cl)c1)c1cc(C2CCCN(S(=O)(=O)c3cccc4cccnc34)C2)on1 (stereo not drawn)	-	-	-	-	-	-	.	.	.
COc1cc(NC(=O)CCn2c(=S)[nH]c3ccccc3c2=O)cc(OC)c1OC	-	-	-	-	-	64	103	-	-
CCCCCn1c(N)c(-c2nc3ccccc3s2)c2c([N+](=O)[O-])nn(C)c(=O)c21	-	-	-	-	-	-	.	.	.
Cc1ccc(/C=C2\SC(=S)N(C3CCS(=O)(=O)C3)C2=O)o1 (stereo not drawn)	-	-	-	-	-	51	-	-	-
SMILES	SUMO1 PPI mod	SKN-1 inh	CSN deneddyl inh	MT1-MMP act inh	DNMT1 inh	Rpn11 inh	Rpn11 inh conf	MMP-2 inh	Thrombin FP
Cc1ccc(-c2c(C)c(-c3ccc(F)cc3)nc(N)c2C#N)o1	-	-	-	-	-	42	-	-	-
Cc1cccc(C(O)c2ncc(-c3ccccc3)[nH]2)c1C (stereo not drawn)	-	-	-	-	-	-	.	.	.
CCCc1nc2c3ccccc3ccn2c1Cc1cccc(Cl)c1	-	-	-	-	-	-	.	.	.
C=CCNC(=O)/C(C#N)=C/c1c(N(Cc2ccccc2)Cc2ccccc2)nc2ccccn2c1=O	-	-	-	-	-	46.1	-	-	-
COC(=O)C1=C(C)NC(=O)/C1=C\c1cc(C)n(-c2c(C)cccc2C)c1C	-	-	-	-	-	58	-	-	-
CCOC(=O)C1=C(N)n2c(s/c(=C\c3ccncc3)c2=O)=C(C(=O)OCC)C1c1ccncc1 (stereo not drawn)	-	-	-	-	-	-	.	.	.
Oc1ccc(C=NN=C2c3ccccc3-c3ccccc32)c(O)c1	-	-	-	-	-	74.3	57.5	-	49.1
Cc1ccc(O)c(N=NC2=C(O)CC(C)(C)CC2=O)c1	-	-	-	-	-	47	-	-	-
CC(SCc1ccc(C(=O)O)o1)c1ccc(C(=O)O)o1 (stereo not drawn)	-	-	-	-	-	143.2	-	-	-
COc1ccc(NCC(=O)Nc2ccc(Br)cc2F)c(OC)c1	-	-	-	-	-	39.7	-	-	-
O=C(c1cc(C2CCCCN2S(=O)(=O)c2ccc(F)cc2F)on1)N1CCOCC1 (stereo not drawn)	-	-	-	-	-	-	.	.	.
O=C(Nc1cccc2nsnc12)c1ccc(-c2ccc(Br)cc2)o1	-	-	-	-	-	53	-	-	-
COc1ccccc1C(O)c1ncc(-c2ccccc2C)[nH]1 (stereo not drawn)	-	-	-	-	-	-	.	.	.
Cc1ccc(Cc2c(-c3ccco3)nc3c4ccccc4ccn23)cc1	-	-	-	-	-	44	-	40	-
COc1cc2c(cc1OC)/C(=C/C(=O)OCc1ccccc1)OC2	-	-	-	-	.	.	.	.	.
Cc1sc2nc(CSc3nnc(Cc4cccs4)n3C3CCCCC3)[nH]c(=O)c2c1C	-	-	-	-	-	72	102	-	59
Cc1ccc(C(=O)N/C(=C\c2ccc(-c3cc(Cl)ccc3Cl)o2)C(=O)NCc2cccnc2)cc1	-	-	-	-	-	51	-	-	-
